In the library only some 2.3% were active in any assay of this set; here they are far more common.
SKN-1 block = blocks SKN-1 activity in C. elegans | C. elegans VP596 Pgst-4::GFP/RFP ratio, acrylamide-induced, 24 h | inhibition, % at 21.8 µM | 360,000 tested, 0.49% active;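 active = interference check ratio from 0.5 to 1.5 plus GFP to RFP signal ratio inhibition reaching or exceeding a fixed threshold, cut at about 30% in these data, passing the limit was not always enough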
MPTP inh = blocks calcium-induced mitochondrial swelling; isolated mouse mitochondria, Ca2+ swelling absorbance, 30 min; inhibition, % at 10 µM; 360,000 tested, 1.4% active; AID 602449;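 active = inhibition of 50% or more, scaled per plate between neutral and stimulator controls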
MT1-MMP act inh = inhibitors of human MT1-MMP activation | HT1080 RFP-PRO-GFP cells, GFP/RFP ratio fluorescence, overnight; percent of plate control window, DMSO zero | GFP/RFP ratio change, % at 20 µM | 360,000 tested, 0.061% active | AID 651647;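 active = GFP/RFP ratio change of at least 30% with cell ATP level not reduced by more than half and red fluorescence within 50% of control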
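Assay system: HT1080 RFP-PRO-GFP cells | Dosing: 20 µM single dose, 1% DMSO | Incubation: Cells overnight before dosing, compound overnight, 37 °C, 5% CO2 | Evaluation: GFP/RFP fluorescence ratio | Control set: DMSO-only wells and HT1080 RFP-L50D-GFP cell wells as references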
ATG4B inhibitor = blocks human ATG4B protease cleavage of LC3 substrate; Q9Y4P1; ATG4B cleavage of LC3-PLA2, NBD-HPC fluorescence, 1 h; inhibition, % at 8.33 µM; 340,000 tested, 0.51% active; AID 504462; in the data active = inhibition above about 40%
Target sequence (Q9Y4P1 whole entry, looked up): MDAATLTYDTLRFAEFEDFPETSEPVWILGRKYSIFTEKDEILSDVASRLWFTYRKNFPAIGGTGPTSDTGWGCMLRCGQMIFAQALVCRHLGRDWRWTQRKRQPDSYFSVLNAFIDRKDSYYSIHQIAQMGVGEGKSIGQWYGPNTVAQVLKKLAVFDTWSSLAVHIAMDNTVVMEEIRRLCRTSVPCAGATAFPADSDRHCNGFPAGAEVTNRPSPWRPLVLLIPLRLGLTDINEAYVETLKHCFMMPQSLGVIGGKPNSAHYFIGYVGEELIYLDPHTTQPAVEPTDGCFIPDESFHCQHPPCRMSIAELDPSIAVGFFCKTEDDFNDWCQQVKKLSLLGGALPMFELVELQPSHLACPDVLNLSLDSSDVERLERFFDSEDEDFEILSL
MPTP counter = membrane potential counter-screen of mitochondrial pore inhibitors | inhibition, % at 10 µM | shares compounds with MPTP inh | isolated mitochondria, Rhodamine 123 fluorescence | AID 624504 | 5,000 tested, 78% active; in the data active = inhibition above about 22%
MPTP swell DR = dose response confirmation of mitochondrial permeability transition pore inhibitors; IC50, µM; 780 tested, 58% active; isolated mitochondria swelling, absorbance; shares compounds with MPTP inh; in the data active = IC50 below about 20 µM
MPTP counter DR = active in counter-screen for permeability transition pore inhibitors; shares compounds with MPTP inh; isolated mitochondria counterscreen, fluorescence read-out; IC50, µM; 780 tested, 49% active; AID 651564; in the data active = IC50 below about 80 µM
Numbers stand for hits; i = inactive; nt = not tested or not shown.

SMILES	SKN-1 block	MPTP inh	MT1-MMP act inh	ATG4B inhibitor	MPTP counter	others
CCCn1c(SCC(=O)Nc2nc3c(s2)CCCC3)nc2c1c(=O)n(C)c(=O)n2C	i	85	i	i	33
CCOC(=O)c1sc(NC(=O)c2cc(-c3ccc(C)cc3)nc3ccccc23)c(C#N)c1C	i	88.5	i	i	77.9
Cc1ccc(Cn2c(N)nc3ccccc32)cc1	i	55	i	i	21
COC(=O)c1ccc(CNCC(O)COc2ccc(-c3ccccc3)cc2)cc1 (stereo not drawn)	i	89	i	i	i	MPTP swell DR=8.8;MPTP counter DR=i
OCCN1CCN(CC(O)COc2ccc(C34CC5CC(CC(C5)C3)C4)cc2)CC1 (stereo not drawn)	i	91	i	i	i	MPTP swell DR=4.1;MPTP counter DR=55
CC1CCCC(NC(=O)CN2CCN(S(=O)(=O)c3cccs3)CC2)C1C (stereo not drawn)	i	i	i	i	nt
CC(=O)c1c(C)[nH]c(C(=O)OCC(=O)Nc2cc(Cl)ccc2[N+](=O)[O-])c1C	i	94.5	i	i	82.2
COc1cccc(NC(=O)COc2ccc(Br)c(C)c2)c1	i	i	i	i	nt
c1cncc(CNc2nc(-c3cccnc3)nc3ccccc23)c1	i	i	i	i	nt
CCCC(=O)NC(Nc1cc(C(F)(F)F)ccc1Cl)C(Cl)(Cl)Cl (stereo not drawn)	i	90	i	i	93
CCCCCCc1cc2cc(-c3nnc(-c4ccccc4OC)o3)c(=O)oc2cc1O	i	83.9	i	i	i
COc1cc(-c2nnc(SCC3(c4ccccc4)OCCO3)o2)cc(OC)c1OC	i	i	i	i	nt
COC(=O)c1cc(NC(=S)NCc2ccc(Cl)cc2)cc(C(=O)OC)c1	i	98	i	i	79
Oc1ccc(C23CC4CC(CC(C4)C2)C3)cc1O	i	i	i	i	nt
CCN1/C(=C\c2ccc3cc(C)ccc3[n+]2CC)Sc2cc(C)c(C)cc21	i	85	i	i	85
O=C1CC(c2ccccc2)=NN1c1nc(-c2ccccc2)cs1	i	67.2	i	i	41.9
c1ccc(-c2nc(-c3ccccn3)no2)cc1	i	i	i	i	nt
O=C(NNc1ccccc1Br)C(O)(c1cccc(C(F)(F)F)c1)c1cccc(C(F)(F)F)c1	i	95	i	i	74
COc1cc(CSc2nnnn2-c2ccc(C)cc2)cc(OC)c1OC	i	92	i	i	89
O=[N+]([O-])c1ccc(O)c(C2CCCCC2)c1	i	88	i	i	102
Cc1nc(Cc2nnc(SC(C)C(=O)Nc3cccc(C#N)c3)o2)cs1 (stereo not drawn)	i	i	i	i	nt
Cc1c(Cc2ccccc2)c(=O)n2c([nH]c3ccccc32)c1C#N	i	84.2	i	i	73.9
Cc1cc(C)n(-c2nc(-c3ccc(Cl)c(Cl)c3)cs2)n1	i	60	i	i	i	MPTP swell DR=i;MPTP counter DR=i
CC1CCC(NC(=O)CN2C(=O)C3CC=CCC3C2=O)CC1 (stereo not drawn)	i	i	i	i	nt
O=C(COc1ccc(Cl)cc1Cl)Nc1ccccc1NS(=O)(=O)c1cccs1	i	66	i	i	79
SMILES	SKN-1 block	MPTP inh	MT1-MMP act inh	ATG4B inhibitor	MPTP counter	others
COc1ccccc1N1CCN(C(=O)C(C)CS(=O)(=O)c2ccc3c(c2)NC(=O)CS3)CC1 (stereo not drawn)	i	i	i	i	nt
Cc1nn(C)c(Nc2ccc(Br)cc2)c1Br	i	89	i	i	76
CC(C)COc1ccc(C(=O)Nc2ccccc2[N+](=O)[O-])cc1	i	53.5	i	i	i	MPTP swell DR=i;MPTP counter DR=i
N#Cc1c(-c2cccs2)nc(SCc2ccc(Cl)cc2)[nH]c1=O	i	95.9	i	48.7	71.3
CC(C)c1cc(C(=O)NNC(=S)NCc2ccco2)c(O)c(C(C)C)c1	i	85	i	i	83
Cc1ccc(Cl)cc1NC(=O)CC(O)(C(F)(F)F)C(F)(F)F	i	94.8	i	i	93.5
Cc1ccc(-c2nn(-c3ccccc3)cc2CO)cc1	i	i	i	i	nt
CC(C)c1ccc(CNc2ccc([N+](=O)[O-])cn2)cc1	i	i	i	i	nt
O=C(COC(=O)/C=C/c1ccccc1Cl)NC1CC1	i	i	i	nt	nt
COc1ccc(-c2c[n+]3c4n2CCCCC4=C(c2ccc(Br)cc2)C3)cc1	i	56	i	i	68
C=C(C)CSc1nc2sc3c(c2c(=O)n1C1CCCCC1)CCN(C)C3	i	i	i	i	nt
Cn1cccc1Cc1nnc(SCC(=O)N2CCc3ccccc32)n1-c1ccc(F)cc1	i	i	i	i	nt

Bioassay records as filed in PubChem BioAssay.
